# pIC50: −log10 of the molar value.
# Columns and labels:
# Ketohexokinase = target: T1, Ketohexokinase (Homo sapiens, UniProt P50053); assay: Inhibition of KHK-mediated conversion of D-fructose to fructose-1-phosphate after 60 mins by high throughput mass spectrometry analysis
# T1 sequence (P50053 whole entry): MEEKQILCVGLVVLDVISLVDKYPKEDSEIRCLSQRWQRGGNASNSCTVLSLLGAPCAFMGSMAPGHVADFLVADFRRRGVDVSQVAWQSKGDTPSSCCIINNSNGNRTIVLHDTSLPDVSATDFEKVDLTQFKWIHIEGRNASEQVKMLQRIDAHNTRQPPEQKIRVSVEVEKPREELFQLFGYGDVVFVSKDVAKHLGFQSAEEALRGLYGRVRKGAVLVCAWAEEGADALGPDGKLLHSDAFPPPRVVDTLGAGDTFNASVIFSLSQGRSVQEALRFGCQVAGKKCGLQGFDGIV
# Method in brief: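 KHK enzyme assay at 25 °C with 200 µM fructose, 100 µM ATP and 2 nM KHK under steady-state conditions for 60 min. Fructose-1-P product read out by high-throughput mass spectrometry (RapidFire). 12-point dose–response curve used to derive IC50. 384-well format.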
# [1] = Metabolic stability in rat liver microsomes assessed as compound remaining after 10 mins; assay type: ADME, Microsome; conditions: read-out: Stability
# Rattus norvegicus = assay: AUClast in rat at 10 mg/kg, po after 24 hrs; assay type: ADME, organism-based, Plasma; set-up: time < 24 hr, dose 10 mg/kg, route oral; conditions: in vivo
# Method in brief: (§1)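 Rat pharmacokinetics over 24 h. Oral dose 10 mg/kg and iv dose 2 mg/kg.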
# [2] = Half life in rat at 10 mg/kg, po after 24 hrs; assay type: ADME, organism-based; set-up: dose 10 mg/kg, route oral; conditions: in vivo; method in brief: as §1
# [3] = Volume of distribution at steady state in rat at 2 mg/kg, iv after 24 hrs; assay type: ADME, organism-based; set-up: dose 2 mg/kg, route intravenous; conditions: in vivo, read-out: Vdss; method in brief: as §1
# [4] = Cmax in rat at 10 mg/kg, po after 24 hrs; assay type: ADME, organism-based; set-up: dose 10 mg/kg, route oral; conditions: in vivo; method in brief: as §1
# [5] = Bioavailability in rat at 10 mg/kg, po after 24 hrs; conditions: in vivo
# [6] = Clearance in rat at 2 mg/kg, iv after 24 hrs; assay type: ADME, organism-based; set-up: dose 2 mg/kg, route intravenous; conditions: in vivo; method in brief: as §1
# [7] = Inhibition of sodium channel at 10 uM
Compound,pIC50 (Ketohexokinase),further results
CSc1nn(-c2ccccc2)c2c(OCC3CCNCC3)cccc12,6.62,
Cn1nc(-c2ccccc2)c2cc(N3CCNCC3)ccc21,5.89,
CSc1nn(-c2ccccc2)c2cc(C3CCNCC3)ccc12,6.48,
CSc1nn(-c2ccccc2)c2c(C3=CCNCC3)cccc12,4.94,
CSc1nn(-c2cccc(C)c2)c2cc(C3=CCNCC3)ccc12,7.47,
CSc1nn(-c2ccccc2)c2cc(N3CCN(C4CCNCC4)CC3)ccc12,6.17,
CSc1nn(-c2cccc(F)c2)c2cc(C3=CCNCC3)ccc12,7.38,remaining at 10 min [1]: 96%
CCc1nn(-c2ccccc2)c2cc(N3CC4CNCC4C3)ccc12 (configuration not stated),,AUClast (Rattus norvegicus): 5680 ng·h/mL; half-life [2]: 3.41 h; Vd [3]: 7.81 L/kg; Cmax [4]: 619 ng/mL; bioavailability [5]: 98.8%; clearance [6]: 28.9 mL/min/kg
CSc1nn(-c2ccc(F)cc2)c2cc(C3=CCNCC3)ccc12,7.64,remaining at 10 min [1]: 105%
CSc1nn(-c2ccccc2)c2c(OC3CCNCC3)cccc12,5.77,
CCc1nn(-c2ccccc2)c2cc(N3CCN(C4CCNC4)CC3)ccc12 (configuration not stated),6.04,AUClast (Rattus norvegicus): 4890 ng·h/mL; half-life [2]: 19.6 h; Vd [3]: 13.9 L/kg; Cmax [4]: 399 ng/mL; bioavailability [5]: 72.4%; clearance [6]: 21.2 mL/min/kg
COc1ccc(-n2nc(SC)c3ccc(C4=CCNCC4)cc32)cc1,7.06,
CCc1nn(-c2ccccc2)c2cc(N3CCN(C4CCNCC4)CC3)ccc12,,inhibition [7]: 61%
CSc1nn(-c2ccccc2)c2cc(C3=CCNCC3)ccc12,7.10,remaining at 10 min [1]: 72%
CSc1nn(-c2ccc([N+](=O)[O-])cc2)c2cc(C3=CCNCC3)ccc12,6.32,
CSc1nn(-c2ccccc2)c2cc(NC(=O)CC3CCNCC3)ccc12,6.17,
CCc1nc(-c2ccccc2)n2cc(N3CCNCC3)ccc12,< 4.70,
CSc1nn(-c2ccccc2)c2cc(-c3ccncc3)ccc12,< 5.00,
